Screening data from PubChem.
This is one part of a sample in which hits are shown more often than they occur.
CHOP inhibitor = inhibitors of CHOP promoter induction, primary screen, cell-based, unfolded protein response, luciferase reporter; inhibition, % at 10 µM; 220,000 compounds, 3.8% hits; CHO-K1 CHOP-promoter luciferase, tunicamycin-induced, 15-18 h;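 active = compounds that reduced the stress-induced luciferase reporter signal by more than about 70% of percent inhibition, limit read from the data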
Jurkat NFkB inh = inhibitors of induced NF-kB luciferase reporter, primary screen, TCR NF-kB activation inhibitor project, cell-based, luminescence, uHTS; Jurkat, PMA/ionomycin-induced NF-kB luciferase reporter; inhibition, % at 4 µM; 330,000 compounds, 0.53% hits; in the data active = inhibition above about 50%
697 NFkB inh = inhibitors of PMA/ionomycin-induced NF-kB reporter, 697 cells, primary screen, B-cell NF-kB inhibitor project, cell-based, luminescence, uHTS; 697 B-cell NF-kB luciferase reporter, 16 h; inhibition, % at 4 µM; 330,000 compounds, 0.33% hits; in the data active = inhibition above about 35%
XBP1 UPR activ = activators of adaptive XBP1 UPR arm, primary screen, cell-based, CHO-XBP1 luciferase reporter, luminescence, uHTS | 330,000 compounds, 0.33% hits | IRE1-XBP1 UPR activation; percent of tunicamycin response, DMSO as zero | activation, % at 20 µM;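 active = versus positive control, 20 µM dose yields 30% or more activation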
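Signal: luciferase luminescence; Assay system: CHO-XBP1 luciferase reporter cells; Amount: one thousand reporter cells per well; Dosing: 20 µM single concentration, DMSO 1%; Benchmarks: high control tunicamycin 10 µg/mL final, low control DMSO vehicle only; Schedule: 6 h compound exposure at 37 °C, 5% CO2; Evaluation: percent activation relative to tunicamycin reference.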
UPR CHOP act = activators of apoptotic CHOP UPR arm, primary screen, cell-based, CHO-CHOP luciferase reporter, luminescence, uHTS. 330,000 compounds, 0.34% hits. AID 449763, 2010. UPR activation; percent of tunicamycin response over DMSO baseline. activation, % at 10 µM;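 active = at 10 µM dose, activation of 40% or more, normalized to positive control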
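System: CHO-CHOP luciferase reporter cell line | Buffer or medium: F12 medium containing 10% fetal bovine serum | Doses: One dose, 10 µM in 0.5% DMSO | Times: 6 h compound exposure at 37 °C after overnight seeding | Signal: Luciferase luminescence | Read-out: % activation vs tunicamycin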
CHOP confirm = retest of CHOP induction inhibitors, confirmation, cell-based; shares compounds with CHOP inhibitor; CHO-CHOP promoter luciferase reporter, tunicamycin-induced, luminescence; inhibition, % at 10 µM; 2,100 compounds, 45% hits;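 active = mean of three repeat readings of reporter signal inhibition above a set limit, cut at about 70% in these data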
Each line names hits and unclear results; the compound was inactive in the other large screens (follow-up assays come after a bar, where shown).

CC(=O)c1ccc(NC(=O)CN(c2c(C)cccc2C)S(C)(=O)=O)cc1	none (no result: CHOP inhibitor)
CC1(C(=O)O)CCC(C(=O)NNC(=O)c2ccccc2Cl)C1(C)C (configuration not stated)	none (no result: CHOP inhibitor)
Cc1ccc(C(O)Cn2nc(C)cc2C)cc1 (configuration not stated)	none (no result: CHOP inhibitor)
NS(=O)(=O)c1ccc2nc(NC(=O)c3ccc(Br)o3)sc2c1	none
O=c1[nH]c(=O)n(C2CCCCCC2)c(O)c1C=NCc1ccc(F)cc1	CHOP inhibitor 107 | CHOP confirm inactive
O=S(=O)(Nc1cc(Sc2cccc3cccnc23)c(O)c2ccccc12)c1ccc(F)cc1	CHOP inhibitor 107 (no result: Jurkat NFkB inh, 697 NFkB inh, XBP1 UPR activ, UPR CHOP act) | CHOP confirm 108
O=C(Nc1cccc(-c2nc3cccnc3s2)c1)c1cccnc1Cl	none
C[C@@H](NC(=O)c1nc[nH]c1C(=O)NCc1ccc(CNC(=O)OC(C)(C)C)cc1)c1ccccc1	none (no result: CHOP inhibitor)
Brc1ccc2ncnc(NCc3ccco3)c2c1	none
CCOC(=O)c1ccc(-c2c(C)cc3oc(=O)cc(-c4ccccc4)c3c2C)cc1	none (no result: CHOP inhibitor, Jurkat NFkB inh)
O=C(CCCn1c(=S)[nH]c2cc3c(cc2c1=O)OCO3)NCc1cccc(Cl)c1	none (no result: CHOP inhibitor)
COc1ccc(-c2nn(-c3ccccc3)cc2/C=N/NC(=O)c2ccc(Br)o2)cc1	CHOP inhibitor 107 | CHOP confirm 127
COC(=O)/C=C/c1ccccc1CN1[C@@H](CC(=O)OC)c2ccccc2S1(=O)=O	none (no result: CHOP inhibitor)
O=C(c1ccc(COc2ccc(Br)cc2)o1)N1N=C(C(F)F)CC1(O)C(F)F (configuration not stated)	CHOP inhibitor 108.0 | CHOP confirm inactive
CC1(c2ccccc2)CC(C)(C)N2C(=O)C3(C(C#N)=C(N)Oc4cc(O)ccc43)c3cccc1c32 (configuration not stated)	CHOP inhibitor 106 | CHOP confirm 104
O=C1c2cccc3c([N+](=O)[O-])ccc(c23)C(=O)N1Cc1cccnc1	CHOP inhibitor 110 (no result: Jurkat NFkB inh, 697 NFkB inh, XBP1 UPR activ, UPR CHOP act) | CHOP confirm inactive
Cc1cccc(NC(=O)CSc2nc3c([nH]c4ccccc43)c(=O)n2C)c1	CHOP inhibitor 79
COc1ccc(-c2cc(C3CCN(Cc4cccc(C(F)(F)F)c4)CC3)[nH]n2)cc1	CHOP inhibitor 106 | CHOP confirm 104
CCc1nc2c(cnn2-c2ccc(Cl)cc2)c(=O)n1-c1ccc(OC)cc1	CHOP inhibitor 101 | CHOP confirm 88
COc1cc(-c2noc(C3CCCN(C(=O)c4c(F)cccc4F)C3)n2)cc(OC)c1OC (configuration not stated)	none (no result: CHOP inhibitor)
Cc1ccccc1Nc1c(-c2ccccn2)nc2c(C)cccn12	none
O=C(CCc1ccccc1)NC(NC(=S)Nc1cccc(Cl)c1)C(Cl)(Cl)Cl (configuration not stated)	none
CC(C)(C)c1nc2c(C#N)c(-c3ccc(Cl)cc3)ccn2n1	CHOP inhibitor 101 | CHOP confirm inactive
COc1cccc(-c2cc(C(=O)Nc3cnn(Cc4ccc(F)cc4)c3)no2)c1	none
Cc1ccc(C(C)C)c(OCC(=O)OCc2c(C)noc2C)c1	CHOP inhibitor 83
CS(=O)(=O)c1nc(-c2ccc(F)cc2)cc(C(F)(F)F)n1	CHOP inhibitor 106 (no result: Jurkat NFkB inh, 697 NFkB inh, XBP1 UPR activ, UPR CHOP act) | CHOP confirm 110
COc1ccc(-c2cc(=O)oc3cc(OCC(=O)Nc4ccc(CCO)cc4)ccc23)cc1	none (no result: CHOP inhibitor)
Cc1ccc(-c2nn(C)c(=O)c3ccccc23)cc1CNC(=O)Cn1nc(-c2ccccc2)c2ccccc2c1=O	CHOP inhibitor 97 (no result: Jurkat NFkB inh, 697 NFkB inh, XBP1 UPR activ, UPR CHOP act) | CHOP confirm 78
CC(=O)Nc1sc(C)c(C)c1C(=O)OCC(=O)N(CC(C)C)c1c(N)n(Cc2ccccc2)c(=O)[nH]c1=O	none (no result: CHOP inhibitor)
O=C(/C=C/c1cccc(Cl)c1)c1nc2ccccc2[nH]1	CHOP inhibitor 102 | CHOP confirm inactive
Cc1occc1C(=O)Nc1sc2c(c1C(N)=O)CCCCC2	CHOP inhibitor 96 | CHOP confirm inactive
CC(NCc1ccc(F)cc1)C(=O)Nc1cc(S(=O)(=O)N2CCCCC2)ccc1Cl (configuration not stated)	none
C/C(=N\NC(=O)c1ccc(F)cc1)c1ccc(N2CCOCC2)cc1	none
CCOc1cc(C2c3c(oc4ccccc4c3=O)C(=O)N2c2nccs2)ccc1O (configuration not stated)	CHOP inhibitor 104 | CHOP confirm inactive
CCn1cc(Cl)c(C(=O)N2N=C(c3ccc4ccccc4c3)CC2c2ccccc2O)n1 (configuration not stated)	CHOP inhibitor 96.7 | CHOP confirm inactive
Cc1ccc(NS(=O)(=O)c2ccc(-c3coc(C)n3)cc2)c(Br)c1	none (no result: CHOP inhibitor)
CC(C)(C)C(=O)c1no[n+]([O-])c1/C(=N/O)C(C)(C)C	CHOP inhibitor 108 | CHOP confirm 78
Cc1ccc(N(CC(=O)NCc2ccccc2)S(=O)(=O)c2c(C)noc2C)cc1	none (no result: CHOP inhibitor)
CC(Sc1ncnc2sc(-c3ccccc3)cc12)C(N)=O (configuration not stated)	none (no result: CHOP inhibitor)
CCCCn1c(NS(=O)(=O)c2ccccc2)c(S(=O)(=O)c2ccc(C)cc2)c2nc3ccccc3nc21	CHOP inhibitor 99 (no result: Jurkat NFkB inh, 697 NFkB inh, XBP1 UPR activ, UPR CHOP act) | CHOP confirm 76
Cc1ccc(-c2cc(C(=O)N/N=C/c3ccco3)n[nH]2)s1	none
CS(=O)(=O)c1nc(-c2cccs2)cc(C(F)(F)F)n1	CHOP inhibitor 111 | CHOP confirm 120
CCOC(=O)C1=C(c2ccccc2)OC(N)=C(C#N)C1C1CCCCC1 (configuration not stated)	CHOP inhibitor 109 | CHOP confirm inactive
CN(C)c1ccc(C(=O)OCc2ccccc2)cc1	none
CN1CCN(C2CCN(Cc3ccc(O)c4ncccc34)CC2)CC1	none (no result: CHOP inhibitor)
Cc1cccc(C)c1Nc1nnc(SCC(=O)Nc2ncc(C(F)(F)F)cc2Cl)s1	none
CCOC(=O)c1cc2c(ccn2C)n1Cc1cc(C)ccc1C	CHOP inhibitor 90
O=C(N/N=C/c1ccc(O)c(O)c1)c1cccc(S(=O)(=O)N2CCCCC2)c1	none
